Screening data as filed in PubChem.
The list is not random: actives were taken first. Their share in the collection is about 3%.
Glyco luc inh = increase of ERlucT glycosylation luciferase signal, primary screen, N-linked glycosylation inhibitor project, D54 ERlucT cells, luminescence, set 2. D54 ERlucT glycosylation luciferase reporter, 24 h; percent of 100 nM tunicamycin response. reporter increase, % at 12.5 µM. actives 0.23% (n = 360,000). AID 588692, 2011;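 active = mean luciferase reporter signal, scaled so untreated is 0 and the glycosylation-blocking control 100, at or above a set limit in every replicate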;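 also: luciferase carries N-glycosylation sites so blocking glycosylation raises the light; 0% = median of neutral control wells and 100% = median of 100 nM tunicamycin wells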
HSF1 activator = HSF-1 activators, primary screen, NIH3T3-HGL cells, MG132 stress, luminescence, single point | actives 1.7% (n = 300,000) | NIH3T3-HGL HSF-1 luciferase reporter, 8 h; 100% = twice DMSO control signal | AID 504408, 2011 | activation, % at 9 µM;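 active = mean replicate activation of at least 50% with a set share of replicates each reaching 50%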;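 also: 0% = median of the neutral control wells and 100% = twice that signal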
PfHsp90 yeast 2 = growth inhibition of PfHsp90-expressing yeast, primary screen, antimalarial PfHsp90 inhibitor project, S. cerevisiae, BacTiter-Glo luminescence, single point, set 2 | BacTiter-Glo ATP, 48 h; yeast lacking PDR1 and PDR3 efflux regulators | inhibition, % at 9.4 µM | actives 0.32% (n = 310,000) | AID 504621, 2011;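 active = every replicate shows inhibition above about 80%, whatever the replicate mean, limit read from the data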;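 also: 0% = DMSO neutral controls and 100% = 20 µM radicicol positive controls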
PvdQ inh = P. aeruginosa PvdQ acylase inhibitors, primary screen, biochemical, fluorescence, plate reader and imaging, single point | PvdQ acylase [Pseudomonas aeruginosa LESB58] | purified PvdQ acylase | inhibition, % at 10 µM | actives 0.063% (n = 340,000); in the data active = inhibition above about 30%, passing the limit was not always enough;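 also: 0% = vehicle neutral wells and 100% = reference inhibitor wells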
CaV13 FRET inh = Primary screen for inhibitors of IQ motif and Ca2+-dependent inactivation inhibitor domain binding in CACNA1D, Förster resonance energy transfer in living cells, …; AID 743397; actives 0.098% (n = 340,000); inhibition, % at 12.3 µM; HEK cells, CFP/YFP FRET ICDI-IQ, plate reader, 10 min; percent FRET-ratio fall versus neutral wells;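 active = mean replicate inhibition of at least 30% and at least 1% of replicates passing that level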;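 also: 0% = median of the neutral control wells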
T cruzi inh = inhibitors of intracellular T. cruzi growth, primary screen, luminescence, NIH3T3 host cells; AID 1885, 2009; inhibition, % (no concentration beside the values); T. cruzi beta-gal in NIH3T3, 90 h; actives 1.4% (n = 300,000);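 active = mean inhibition across valid replicates above about 55%, limit read from the data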;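 also: signal also drops with host cell toxicity which is not excluded here; 0% = plate median of DMSO wells and 100% = zero luminescence signal; higher percent means less beta-gal luminescence so fewer parasites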
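Material: NIH/3T3 host cells with β-galactosidase reporter T. cruzi; Input: 5,000 host fibroblasts per well; Medium: DMEM, 2% fetal bovine serum; Compound: 50 nL DMSO compound solution per well; Schedule: 3 h host attachment, then at least 90 h co-culture; Detection: luminescent β-galactosidase signal after 60 min lysis.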
Numbers without * were called inactive; ? = inconclusive; . = no result shown.

SMILES	Glyco luc inh	HSF1 activator	PfHsp90 yeast 2	PvdQ inh	CaV13 FRET inh	T cruzi inh
CC(CCc1ccccc1)NC(=O)c1ccc(NC(=O)c2ccc(Cl)cc2Cl)cc1 (stereo not given)	2.9	-8.5	8.5	-15.0	-4.3	-7.0
C/C(=N\NC(=O)c1cc([N+](=O)[O-])cc([N+](=O)[O-])c1)c1ccco1	1.7	0.0	9.6	-4.6	-6.7	57.3*
COC(=O)c1ccccc1NC(=O)c1nc(S(=O)(=O)Cc2ccccc2)ncc1Cl	-13.6	27.7	-5.4	-5.4	-14.8	44.0
Cc1nc2c(-c3ccc(F)cc3)c(C)nn2c(C)c1CCC(=O)Nc1ccccc1	-0.1	.	7.2	7.9	-5.9	49.7
COc1cc(C=c2c3ccccc3n3c2cc(-c2ccccc2)[n+]3C)cc(OC)c1OC	-8.1	.	-11.7	-13.5	-8.6	.
O=C(CCc1ccccc1)c1ccc2c(c1)OCCCO2	-7.1	?	.	-13.5	-8.6	-6.9
CN(C)c1ccc(CNCCC(Cc2ccccc2)c2ccco2)cc1 (stereo not given)	0.6	4.9	-108.0	-4.6	-1.7	60.9*
Cc1ccc(C(=O)Nc2ncc(Cc3ccccc3)s2)o1	-13.6	53.6*	19.7	-5.7	-2.4	4.1
O=C1c2ccccc2S(=O)(=O)N1Cc1nnc(-c2ccccc2Br)o1	-1.7	0.6	.	-12.7	-0.6	3.1
CN(C)CCCN(C(=O)c1cc2cc([N+](=O)[O-])ccc2s1)c1nc2cc3c(cc2s1)OCCO3	-7.2	-46.8	22.1	6.8	-7.2	63.0*
CCN(CC)S(=O)(=O)c1cccc(NC(=O)c2ccc(Br)cc2)c1	-7.6	4.0	96.4*	-15.1	-6.4	16.6
CC(CCc1ccccc1)NC(=O)c1cncc(Br)c1 (stereo not given)	0.7	-0.3	-3.8	-7.6	-5.8	-11.8
COc1ccc2c(c1)CO[C@]21O[C@H](CCO)C[C@H](O)[C@H]1O	0.2	.	.	.	-3.2	.
CCN1CCCc2cc(CN(CCN3CCOCC3)C(=S)Nc3ccc(OC)c(Cl)c3)ccc21	-4.7	-1.4	-27.4	-12.9	-16.6	59.1*
C=CCOc1ccccc1CNc1ccc2c(c1)OCCO2	-16.3	-37.9	1.4	-7.0	.	73.0*
CSc1ccccc1-c1nnc(-c2ccc(Cl)c(Cl)c2)o1	0.2	10.5	-22.7	-1.5	.	4.7
CN(CCCNC(=O)c1cc2c(Cl)nc3ccccc3c2s1)Cc1ccccc1	-3.3	-10.2	0.9	-12.8	-4.4	68.9*
CCOC(=O)Cc1csc(/N=C/c2c(O)n(-c3ccc(C)c(C)c3)c(=O)c3ccccc23)n1	71.5*	-7.3	-20.4	-12.9	-23.6	-13.9
Cc1ccc(-c2cnn(-c3cccc([N+](=O)[O-])c3)c2N)cc1	-0.2	60.4*	19.1	-3.2	-3.8	15.9
Cc1c(C#N)c(NC(=O)CCl)n(Cc2cccs2)c1C	2.7	-45.2	-4.4	-10.0	-4.2	61.0*
COC(=O)c1cc2c(c3c4ccccc4n(S(=O)(=O)c4ccc(OC)cc4)c13)C(=O)N(Cc1ccc(C(F)(F)F)cc1)C2	.	.	.	.	-4.8	.
C[C@@H]1ON(C)[C@H]2C[C@H]3c4[nH]c5ccc(-c6ccc7c(c6)OCO7)cc5c4CCN3C(=O)[C@@H]12	-1.6	.	.	.	-10.4	.
CCOC(=O)c1cccnc1SCC(=O)Nc1ccc(C)cc1	-0.4	9.6	-19.3	-9.9	-4.0	2.9
COc1ccc2ccccc2c1CNC(C)CCc1ccccc1 (stereo not given)	8.4	8.2	16.1	-10.0	-4.2	56.4*
O=c1c2c3c(sc2n(CCN2CCOCC2)c(=O)n1C1CCCCC1)CCCCC3	.	.	.	.	-0.8	.
SMILES	Glyco luc inh	HSF1 activator	PfHsp90 yeast 2	PvdQ inh	CaV13 FRET inh	T cruzi inh
CCCCCCCCSC1=CC(=O)C(OC)=C(OC)C1=O	-3.2	.	.	.	-7.9	.
Cc1ccc(NC(=S)c2nc3ccccc3[nH]2)cc1	0.2	-3.8	-64.7	9.6	-2.8	34.6
CCOc1ccccc1C(=O)N[C@H](C(=O)Nc1nc2c(s1)CCCC2)C(C)C	4.4	22.2	-13.6	-17.0	2.7	68.5*
Cc1ccc(S(=O)(=O)N(C)C)cc1NC(=O)COC(=O)/C=C/c1ccc2ccccc2n1	1.0	76.3*	2.1	12.4	-6.2	1.5
COc1cc(/C=N/NC(N)=S)ccc1OCc1ccc(C)cc1	-6.1	35.4	-4.0	0.7	-7.4	57.7*
Cc1ccc(NC(=O)c2cc([N+](=O)[O-])ccc2NCc2cccnc2)cc1Cl	-6.5	19.3	.	7.8	-3.7	57.5*
O=C(Nc1nccs1)c1cc2c(s1)-c1ccccc1OC2	-0.6	38.1	25.8	-6.6	-5.6	-33.1
O=C(Oc1ccc(N(C(=O)c2ccncc2)S(=O)(=O)c2ccc(Cl)cc2)cc1)c1ccncc1	-3.5	18.9	?	-10.7	-4.3	-5.6
O=C(Nc1ccc(NC(=S)NC(=O)c2ccccc2Cl)cc1)c1cccc(Cl)c1	0.3	55.8*	-18.7	-7.9	.	45.1
CCOC(=O)C1=C(C(=O)OCC)C2N(Cc3ccc(C#N)cc3)c3ccccc3[C@@]23C[C@@H](C(=O)OC)N(S(=O)(=O)c2ccc(OC)cc2)C3=N1 (stereo not given in full)	.	.	.	.	-4.3	.
O=[N+]([O-])c1ccccc1N/N=C/c1ccc2c(c1)OCO2	-12.6	65.4*	-5.2	-2.1	-4.2	-5.3
O=C(Nc1ccc(C2SCCS2)cc1)c1ccccc1	-7.5	54.2*	.	.	-3.7	1.7
COc1ccc(OC)c(NC(=O)CNC(c2ccccc2)c2ccccc2)c1	-3.9	62.2*	24.6	-22.5	-18.3	26.4
Nc1[nH]c(C(=O)c2ccc(Br)cc2)c(-c2ccc(F)cc2)c1C(=O)NCCc1c[nH]c2ccccc12	.	.	.	.	-15.7	.
COC(=O)[C@]12C[C@H](CC(=O)NCCCN3CCCC3=O)C(=O)N(Cc3ccccc3)C1=C[C@H](C1CCCC1)O[C@@H]2C	.	.	.	.	-10.1	.
COc1cc(/C=C(/C#N)c2ccc(C)cc2)ccc1Oc1ccc([N+](=O)[O-])cn1	-11.7	3.9	1.5	6.3	-7.3	71.5*
CNC(=O)Cc1csc2ccc(Cl)cc12	-0.3	7.2	-26.0	-6.7	-0.5	0.4
O=C(COc1ccc(/C=N/NC(=O)c2cc3ccccc3o2)cc1Br)Nc1ccccc1	61.8*	49.2	-11.1	-9.9	-8.0	70.0*
Nc1nc(CSc2ncccn2)nc(Nc2ccccc2)n1	1.2	24.7	7.2	-12.3	-7.8	-12.8
COCCCNc1ccn2nc(-c3ccc(Cl)cc3)cc2n1	-5.6	.	.	.	-4.0	.
COc1ccccc1CCNCc1ccc(OC)c(OCc2ccccc2)c1	34.4*	-1.3	19.0	-13.7	-3.7	2.3
